Reference: ChEMBL document CHEMBL2163282, “Discovery and characterization of AZD9272 and AZD6538-Two novel mGluR5 negative allosteric modulators selected for clinical development” (Bioorg Med Chem Lett, 2012)
Calls of active or inactive are those of the source. The rule behind the calls is not given here.

Assays:
[1] = target: Metabotropic glutamate receptor 5 (Rattus norvegicus) (UniProt P31424); assay: (§1) Negative allosteric modulation of rat recombinant mGluR5 expressed in HEK293 cells expressing GLAST assessed as inhibition of DHPG-induced intracellular Ca2+ level after 30 mins by FLIPR assay; type: functional, cell-based
Procedure, shortened: (§2)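 Human or rat mGluR5 expressed recombinantly in HEK293 cells that constitutively express the glutamate/aspartate transporter (mGluR5-GHEK). Intracellular Ca2+ rise evoked by DHPG was read on FLIPR. Potency was taken from test-compound inhibition of that response. Mean of 3 separate experiments.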

[2] = target: Metabotropic glutamate receptor 5 (Rattus norvegicus, UniProt P31424); assay: as §1; type: functional, cell-based; procedure, shortened: as §2
[3] = Terminal half life in Sprague-Dawley rat at 3 umol/kg, iv; type: ADME, organism-based; conditions: in vivo, read-out: beta t1/2 (converted)
Procedure, shortened: (§3)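 Male rats (n = 3) received a single intravenous dose of 3 µmol/kg. Vehicle was 40% w/w dimethylacetamide/40% w/w PEG 400/20% w/w water. Plasma drug was measured after liquid–liquid extraction by reversed-phase LC with APCI or ESI tandem MS.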

[4] = Clearance in Sprague-Dawley rat at 3 umol/kg, iv; type: ADME, organism-based; conditions: in vivo; procedure, shortened: as §3
[5] = Plasma protein binding in Sprague-Dawley rat after 6 hrs by equilibrium dialysis method; type: ADME, cell-free; conditions: read-out: PPB (converted)
[6] = target: Metabotropic glutamate receptor 8 (Homo sapiens) (UniProt O00222); assay: Positive allosteric modulation of mGluR8 assessed as effect on intracellular Ca2+ level up to 30 uM by cell based FLIPR assay; type: functional
Procedure, shortened: (§4)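 Each of the seven other mGluR subtypes was tested at concentrations up to 30 µM. Agonist, antagonist and positive allosteric modulator modes were each assessed. Read-out was the change in intracellular Ca2+ on FLIPR.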

[7] = target: Metabotropic glutamate receptor 3 (Homo sapiens) (UniProt Q14832); assay: Positive allosteric modulation of mGluR3 assessed as effect on intracellular Ca2+ level up to 30 uM by cell based FLIPR assay; type: functional; procedure, shortened: as §4
[8] = target: Metabotropic glutamate receptor 2 (Homo sapiens) (UniProt Q14416); assay: Positive allosteric modulation of mGluR2 assessed as effect on intracellular Ca2+ level up to 30 uM by cell based FLIPR assay; type: functional; procedure, shortened: as §4
[9] = target: Metabotropic glutamate receptor 1 (Homo sapiens) (UniProt Q13255); assay: Positive allosteric modulation of mGluR1 assessed as effect on intracellular Ca2+ level up to 30 uM by cell based FLIPR assay; type: functional; procedure, shortened: as §4
[10] = target: Metabotropic glutamate receptor 8 (Homo sapiens) (UniProt O00222); assay: Antagonist activity at mGluR8 assessed as effect on intracellular Ca2+ level up to 30 uM by cell based FLIPR assay; type: functional; procedure, shortened: as §4
[11] = target: Metabotropic glutamate receptor 7 (Homo sapiens) (UniProt Q14831); assay: Antagonist activity at mGluR7 assessed as effect on intracellular Ca2+ level up to 30 uM by cell based FLIPR assay; type: functional; procedure, shortened: as §4
[12] = target: Metabotropic glutamate receptor 6 (Homo sapiens) (UniProt O15303); assay: Antagonist activity at mGluR6 assessed as effect on intracellular Ca2+ level up to 30 uM by cell based FLIPR assay; type: functional; procedure, shortened: as §4
[13] = target: Metabotropic glutamate receptor 4 (Homo sapiens) (UniProt Q14833); assay: Antagonist activity at mGluR4 assessed as effect on intracellular Ca2+ level up to 30 uM by cell based FLIPR assay; type: functional; procedure, shortened: as §4
[14] = target: Metabotropic glutamate receptor 2 (Homo sapiens) (UniProt Q14416); assay: Antagonist activity at mGluR2 assessed as effect on intracellular Ca2+ level up to 30 uM by cell based FLIPR assay; type: functional; procedure, shortened: as §4
[15] = target: Metabotropic glutamate receptor 8 (Homo sapiens) (UniProt O00222); assay: Agonist activity at mGluR8 assessed as effect on intracellular Ca2+ level up to 30 uM by cell based FLIPR assay; type: functional; procedure, shortened: as §4
[16] = target: Metabotropic glutamate receptor 7 (Homo sapiens) (UniProt Q14831); assay: Agonist activity at mGluR7 assessed as effect on intracellular Ca2+ level up to 30 uM by cell based FLIPR assay; type: functional; procedure, shortened: as §4
[17] = target: Metabotropic glutamate receptor 6 (Homo sapiens) (UniProt O15303); assay: Agonist activity at mGluR6 assessed as effect on intracellular Ca2+ level up to 30 uM by cell based FLIPR assay; type: functional; procedure, shortened: as §4
[18] = target: Metabotropic glutamate receptor 3 (Homo sapiens) (UniProt Q14832); assay: Agonist activity at mGluR3 assessed as effect on intracellular Ca2+ level up to 30 uM by cell based FLIPR assay; type: functional; procedure, shortened: as §4
[19] = target: Metabotropic glutamate receptor 2 (Homo sapiens) (UniProt Q14416); assay: Agonist activity at mGluR2 assessed as effect on intracellular Ca2+ level up to 30 uM by cell based FLIPR assay; type: functional; procedure, shortened: as §4
[20] = target: Metabotropic glutamate receptor 1 (Homo sapiens) (UniProt Q13255); assay: Agonist activity at mGluR1 assessed as effect on intracellular Ca2+ level up to 30 uM by cell based FLIPR assay; type: functional; procedure, shortened: as §4
[21] = Volume of distribution at steady state in Sprague-Dawley rat at 3 umol/kg, iv; type: ADME, organism-based; conditions: in vivo, read-out: Vdss; procedure, shortened: as §3
[22] = Cmax in Sprague-Dawley rat at 3 umol/kg, po; type: ADME, organism-based; set-up: dose 3 umol/kg, route oral; conditions: in vivo
Procedure, shortened: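 Male rats (n = 3) received a single oral dose of 3 µmol/kg. Vehicle was Polyvidon K30 1.7 mg/ml, sodium lauryl sulphate 0.34 mg/ml and glycerin 25.0 mg/ml in water. Plasma levels were measured by liquid–liquid extraction and reversed-phase LC-MS/MS (APCI or ESI).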

[23] = Intrinsic clearance in human liver microsomes; type: ADME, Microsome; conditions: read-out: CLH
Procedure, shortened: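 Intrinsic clearance was determined in human or rat microsomes and expressed per min per mg protein.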

[24] = target: T1, Metabotropic glutamate receptor 5 (Homo sapiens, UniProt P41594); assay: Negative allosteric modulation of human recombinant mGluR5 expressed in HEK293 cells expressing GLAST assessed as inhibition of glutamate-stimulated IP accumulation incubated for 10 mins prior to glutamate challenge measured 30 mins post glutamate challenge by scintillation counter in presence of [3H]myo-inositol; type: functional, cell-based
[25] = target: T1, Metabotropic glutamate receptor 5; assay: Negative allosteric modulation of human recombinant mGluR5 expressed in HEK293 cells expressing GLAST assessed as inhibition of ATP-induced intracellular Ca2+ level at 10 uM after 30 mins by FLIPR assay; type: functional, cell-based
Procedure, shortened: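 FLIPR intracellular Ca2+ readout in background GHEK cells (HEK293 with glutamate/aspartate transporter, lacking mGluR5), stimulated with 10 µM ATP; test compound at 10 µM to check off-target inhibition.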

[26] = target: Metabotropic glutamate receptor 5 (Rattus norvegicus) (UniProt P31424); assay: Negative allosteric modulation of rat recombinant mGluR5 expressed in HEK293 cells expressing GLAST assessed as inhibition of DHPG-induced intracellular Ca2+ level at 0.001 to 3 uM after 30 mins by FLIPR assay; type: functional, cell-based
[27] = target: T1, Metabotropic glutamate receptor 5; assay: Negative allosteric modulation of human recombinant mGluR5 expressed in HEK293 cells expressing GLAST assessed as inhibition of DHPG-induced intracellular Ca2+ level at 0.001 to 3 uM after 30 mins by FLIPR assay; type: functional, cell-based
[28] = target: T1, Metabotropic glutamate receptor 5; assay: Noncompetitive inhibition of human mGluR5 expressed in HEK cells assessed as inhibition of DHPG-induced intracellular Ca2+ level at 10 to 300 nM after 30 mins by FLIPR assay; type: functional, cell-based; conditions: HEK293
Procedure, shortened: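 Human mGluR5-GHEK cells on FLIPR: DHPG concentration–response curves run at increasing modulator concentrations, intracellular Ca2+ read-out; shifts in DHPG potency and maximal response evaluated for non-competitive interaction.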

[29] = target: T1, Metabotropic glutamate receptor 5; assay: Negative allosteric modulation of human recombinant mGluR5 expressed in HEK293 cells expressing GLAST assessed as inhibition of DHPG-induced intracellular Ca2+ level after 30 mins by FLIPR assay

Chain of Metabotropic glutamate receptor 2 (Homo sapiens) (Q14416 19-872 limits assumed): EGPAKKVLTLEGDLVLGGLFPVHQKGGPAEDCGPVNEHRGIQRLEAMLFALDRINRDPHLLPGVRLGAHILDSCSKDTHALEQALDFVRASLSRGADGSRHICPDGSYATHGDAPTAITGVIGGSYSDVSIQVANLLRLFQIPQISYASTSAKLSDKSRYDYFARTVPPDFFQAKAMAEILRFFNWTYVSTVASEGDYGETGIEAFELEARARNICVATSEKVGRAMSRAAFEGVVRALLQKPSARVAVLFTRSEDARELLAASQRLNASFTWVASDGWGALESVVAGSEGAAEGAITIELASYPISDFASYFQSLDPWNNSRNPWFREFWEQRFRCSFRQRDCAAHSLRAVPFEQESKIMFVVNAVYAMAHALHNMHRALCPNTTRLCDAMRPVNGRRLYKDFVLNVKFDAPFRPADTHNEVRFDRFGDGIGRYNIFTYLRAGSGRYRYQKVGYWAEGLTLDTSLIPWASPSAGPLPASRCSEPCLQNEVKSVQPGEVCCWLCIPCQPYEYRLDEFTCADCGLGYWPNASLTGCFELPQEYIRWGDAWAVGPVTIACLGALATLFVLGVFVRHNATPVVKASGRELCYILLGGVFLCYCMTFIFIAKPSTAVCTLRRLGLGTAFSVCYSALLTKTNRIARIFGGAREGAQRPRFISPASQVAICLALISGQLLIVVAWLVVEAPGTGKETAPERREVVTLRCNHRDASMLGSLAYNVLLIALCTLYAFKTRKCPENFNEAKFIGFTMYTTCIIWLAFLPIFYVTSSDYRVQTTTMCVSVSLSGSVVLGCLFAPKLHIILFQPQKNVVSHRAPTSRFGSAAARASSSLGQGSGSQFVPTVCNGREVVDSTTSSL
Chain of Metabotropic glutamate receptor 6 (Homo sapiens) (O15303 whole entry): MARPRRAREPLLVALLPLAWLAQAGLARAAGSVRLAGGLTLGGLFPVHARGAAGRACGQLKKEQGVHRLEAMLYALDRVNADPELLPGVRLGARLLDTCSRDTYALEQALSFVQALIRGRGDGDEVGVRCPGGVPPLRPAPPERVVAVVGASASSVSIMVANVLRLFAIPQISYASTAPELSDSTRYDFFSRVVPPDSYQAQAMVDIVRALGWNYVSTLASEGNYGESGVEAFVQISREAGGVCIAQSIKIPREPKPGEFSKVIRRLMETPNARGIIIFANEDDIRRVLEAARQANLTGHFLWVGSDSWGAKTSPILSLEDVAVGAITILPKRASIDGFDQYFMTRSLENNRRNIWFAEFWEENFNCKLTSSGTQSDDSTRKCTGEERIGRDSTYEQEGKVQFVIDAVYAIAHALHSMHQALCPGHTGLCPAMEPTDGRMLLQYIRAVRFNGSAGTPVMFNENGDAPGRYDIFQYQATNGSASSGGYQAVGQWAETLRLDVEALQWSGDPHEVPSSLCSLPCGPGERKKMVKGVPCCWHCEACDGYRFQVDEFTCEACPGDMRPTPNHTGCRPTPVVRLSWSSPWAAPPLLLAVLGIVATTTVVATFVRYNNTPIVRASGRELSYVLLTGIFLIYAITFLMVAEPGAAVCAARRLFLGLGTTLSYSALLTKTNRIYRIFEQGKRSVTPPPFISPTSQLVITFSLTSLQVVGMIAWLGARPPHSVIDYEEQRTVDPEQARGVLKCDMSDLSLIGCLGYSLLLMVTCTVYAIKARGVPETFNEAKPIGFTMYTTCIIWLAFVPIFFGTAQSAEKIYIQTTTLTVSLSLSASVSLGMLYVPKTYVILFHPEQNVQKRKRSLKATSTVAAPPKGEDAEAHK
Chain of Metabotropic glutamate receptor 1 (Homo sapiens) (Q13255 19-1194 limits assumed): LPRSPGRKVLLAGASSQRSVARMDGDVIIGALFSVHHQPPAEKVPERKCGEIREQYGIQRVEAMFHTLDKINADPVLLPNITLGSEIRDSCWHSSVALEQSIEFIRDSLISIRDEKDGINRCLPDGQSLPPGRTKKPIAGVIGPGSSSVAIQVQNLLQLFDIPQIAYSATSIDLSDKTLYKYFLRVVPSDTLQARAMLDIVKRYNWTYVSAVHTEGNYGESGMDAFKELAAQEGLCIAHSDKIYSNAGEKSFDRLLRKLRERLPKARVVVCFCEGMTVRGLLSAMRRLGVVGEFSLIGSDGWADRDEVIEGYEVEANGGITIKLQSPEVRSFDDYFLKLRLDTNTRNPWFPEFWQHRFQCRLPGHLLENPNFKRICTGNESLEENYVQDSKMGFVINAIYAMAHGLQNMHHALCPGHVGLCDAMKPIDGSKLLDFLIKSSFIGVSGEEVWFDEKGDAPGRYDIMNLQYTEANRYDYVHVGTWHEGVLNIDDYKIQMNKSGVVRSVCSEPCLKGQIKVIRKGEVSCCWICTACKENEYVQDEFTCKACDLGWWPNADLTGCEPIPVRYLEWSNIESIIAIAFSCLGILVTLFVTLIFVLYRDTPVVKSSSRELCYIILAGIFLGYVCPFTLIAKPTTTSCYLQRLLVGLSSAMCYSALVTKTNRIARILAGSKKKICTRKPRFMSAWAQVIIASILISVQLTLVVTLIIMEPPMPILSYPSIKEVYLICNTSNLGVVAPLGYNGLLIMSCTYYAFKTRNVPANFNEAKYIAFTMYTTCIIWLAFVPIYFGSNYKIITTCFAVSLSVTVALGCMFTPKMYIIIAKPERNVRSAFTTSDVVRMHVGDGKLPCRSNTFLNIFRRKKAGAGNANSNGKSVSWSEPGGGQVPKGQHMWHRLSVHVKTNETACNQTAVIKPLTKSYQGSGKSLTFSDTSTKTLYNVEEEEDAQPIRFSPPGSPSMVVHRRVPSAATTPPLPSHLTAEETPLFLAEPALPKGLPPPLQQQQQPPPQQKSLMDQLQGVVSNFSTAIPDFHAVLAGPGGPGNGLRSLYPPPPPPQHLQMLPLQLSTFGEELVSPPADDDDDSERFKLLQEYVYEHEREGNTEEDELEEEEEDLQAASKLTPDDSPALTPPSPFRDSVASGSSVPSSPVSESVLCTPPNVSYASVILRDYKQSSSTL
Chain of Metabotropic glutamate receptor 5 (Rattus norvegicus) (P31424 21-1203 limits assumed): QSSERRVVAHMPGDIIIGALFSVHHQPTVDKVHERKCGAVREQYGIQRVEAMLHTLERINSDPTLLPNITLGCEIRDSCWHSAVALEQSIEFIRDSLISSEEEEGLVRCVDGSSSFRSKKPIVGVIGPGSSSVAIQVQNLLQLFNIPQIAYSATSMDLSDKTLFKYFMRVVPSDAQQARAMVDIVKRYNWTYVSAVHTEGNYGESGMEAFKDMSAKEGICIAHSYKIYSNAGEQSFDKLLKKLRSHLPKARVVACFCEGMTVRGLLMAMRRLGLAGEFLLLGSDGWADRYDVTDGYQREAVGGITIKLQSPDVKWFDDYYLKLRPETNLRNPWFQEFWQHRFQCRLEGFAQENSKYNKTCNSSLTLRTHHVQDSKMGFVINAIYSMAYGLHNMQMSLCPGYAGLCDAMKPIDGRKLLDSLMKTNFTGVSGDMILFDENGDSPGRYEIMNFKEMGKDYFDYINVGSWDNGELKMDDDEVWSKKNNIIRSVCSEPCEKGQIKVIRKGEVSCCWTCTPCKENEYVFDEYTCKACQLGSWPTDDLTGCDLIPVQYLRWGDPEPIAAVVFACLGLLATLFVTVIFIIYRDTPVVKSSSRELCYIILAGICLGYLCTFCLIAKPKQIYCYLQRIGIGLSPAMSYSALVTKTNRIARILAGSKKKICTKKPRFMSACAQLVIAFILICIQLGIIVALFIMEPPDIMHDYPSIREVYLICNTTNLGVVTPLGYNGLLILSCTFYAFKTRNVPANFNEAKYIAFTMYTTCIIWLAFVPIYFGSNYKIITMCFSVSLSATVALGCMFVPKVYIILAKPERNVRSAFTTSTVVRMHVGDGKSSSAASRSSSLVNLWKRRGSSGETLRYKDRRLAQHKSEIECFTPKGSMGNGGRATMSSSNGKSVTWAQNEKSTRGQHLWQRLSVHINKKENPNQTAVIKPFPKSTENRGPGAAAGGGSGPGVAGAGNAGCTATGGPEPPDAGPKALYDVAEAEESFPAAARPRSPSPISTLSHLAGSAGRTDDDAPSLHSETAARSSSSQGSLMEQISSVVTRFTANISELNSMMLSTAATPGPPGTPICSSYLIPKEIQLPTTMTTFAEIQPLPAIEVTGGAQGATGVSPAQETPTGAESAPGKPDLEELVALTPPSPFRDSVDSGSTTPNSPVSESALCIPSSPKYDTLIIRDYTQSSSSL
Chain of Metabotropic glutamate receptor 8 (Homo sapiens) (O00222 whole entry): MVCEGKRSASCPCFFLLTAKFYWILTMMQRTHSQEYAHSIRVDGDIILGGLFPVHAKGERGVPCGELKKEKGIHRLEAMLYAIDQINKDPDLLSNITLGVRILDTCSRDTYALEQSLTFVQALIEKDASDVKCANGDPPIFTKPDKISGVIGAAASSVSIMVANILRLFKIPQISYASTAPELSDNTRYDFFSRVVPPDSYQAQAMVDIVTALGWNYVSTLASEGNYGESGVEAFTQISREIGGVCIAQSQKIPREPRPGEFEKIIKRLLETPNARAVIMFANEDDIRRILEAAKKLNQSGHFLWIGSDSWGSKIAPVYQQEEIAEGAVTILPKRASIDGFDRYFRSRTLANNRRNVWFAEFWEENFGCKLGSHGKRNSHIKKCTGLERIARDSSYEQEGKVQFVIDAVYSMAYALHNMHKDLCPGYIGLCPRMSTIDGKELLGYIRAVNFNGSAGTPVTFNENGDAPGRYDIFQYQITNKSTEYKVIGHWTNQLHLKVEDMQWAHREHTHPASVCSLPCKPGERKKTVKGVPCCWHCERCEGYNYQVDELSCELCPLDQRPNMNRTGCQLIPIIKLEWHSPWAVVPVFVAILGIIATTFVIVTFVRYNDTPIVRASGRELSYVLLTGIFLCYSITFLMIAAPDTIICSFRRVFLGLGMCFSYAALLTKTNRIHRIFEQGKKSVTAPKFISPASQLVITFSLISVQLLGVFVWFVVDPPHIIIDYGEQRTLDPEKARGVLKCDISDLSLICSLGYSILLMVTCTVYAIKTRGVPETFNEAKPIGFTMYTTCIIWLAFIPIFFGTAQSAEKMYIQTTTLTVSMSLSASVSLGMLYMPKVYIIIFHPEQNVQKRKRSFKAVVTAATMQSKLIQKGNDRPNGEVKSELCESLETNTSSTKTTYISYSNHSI

With `N#Cc1cc(F)cc(-c2nc(-c3ccc(F)cn3)no2)c1` the inhibition [1] was “Dose-dependent effect”, the IC50 [2] was 2.6 nM and the half-life [3] was 150 min. For the same compound, the clearance [4] was 5.17 mL/min/kg, the fraction unbound at 6 h [5] was 0.2 and the Activity [6] was < 50%. The Activity [7] was < 50%, the Activity [8] was < 50% and the Activity [9] was < 50%. For the same compound, the inhibition [10] was < 50%, the inhibition [11] was < 50% and the inhibition [12] was < 50%. For the same compound, the inhibition [13] was < 50%, the inhibition [14] was < 50% and the Activity [15] was < 50%. The Activity [16] was < 50%, the Activity [17] was < 50% and the Activity [18] was < 50%. The Activity [19] was < 50%, the Activity [20] was < 50% and the Vd [21] was 1.6 L/kg. It also gave a Cmax [22] of 460 nM, a microsomal CLint [23] of 13.5 µL/min/mg and an IC50 [24] of 26 nM. For the same compound, the inhibition [24] was “Dose-dependent effect”, the inhibition [25] was “inactive” and the inhibition [26] was 100%. For the same compound, the inhibition [27] was 100%, the inhibition [28] was “Active” and the inhibition [29] was “Dose-dependent effect”.

In the case of `N#Cc1ccc(-c2noc(-c3cc(F)cc(C#N)c3)n2)nc1`, the inhibition [1] is reported as “Dose-dependent effect”, the IC50 [2] is reported as 3.2 nM and the half-life [3] is reported as 336 min. The clearance [4] was 4 mL/min/kg, the fraction unbound at 6 h [5] was 0.23 and the Activity [6] was < 50%. The Activity [7] was < 50%, the Activity [8] was < 50% and the Activity [9] was < 50%. For the same compound, the inhibition [10] was < 50%, the inhibition [11] was < 50% and the inhibition [12] was < 50%. The inhibition [13] was < 50%, the inhibition [14] was < 50% and the Activity [15] was < 50%. The Activity [16] was < 50%, the Activity [17] was < 50% and the Activity [18] was < 50%. For the same compound, the Activity [19] was < 50%, the Activity [20] was < 50% and the Vd [21] was 2 L/kg. The Cmax [22] was 500 nM, the microsomal CLint [23] was 3 µL/min/mg and the IC50 [24] was 51 nM. The inhibition [24] was “Dose-dependent effect”, the inhibition [25] was “inactive” and the inhibition [26] was 100%. The inhibition [27] was 100%, the inhibition [28] was “Active” and the inhibition [29] was “Dose-dependent effect”.
